The subject of series [1] is A431 cells. The series can be described thus: Tyrosine kinase inhibitor assay. It is filed as cell-based, human.
In series [2] the test system is HeLa, A431, MCF-7, HepG2, MvE and HEK293 cells. The series can be described thus: Cytotoxicity assay. To be noted: up to 0.1 wt %; four different cell lines. It is filed as cell-based, human. Summed up: (§1)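 Cells were seeded in 96-well plates and grown for 24 h. Medium was then replaced with medium containing the peptide amphiphile, and cells were incubated a further 20 h. Viability was read with WST-8 reagent. Lines were HeLa, A431, MCF-7 and HepG2 cancer cells, plus MvE and HEK293 normal cells.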

Series [3] is described as follows: TEM observation of self-assembly. It is filed as physicochemical. To be noted: 1.0 wt % in PBS(+), stained with 2.0 wt % phosphotungstic acid, 200 kV. In outline:
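A carbon-supported TEM grid was dipped in a 1.0 wt % peptide amphiphile solution in PBS(+) containing Ca²⁺ and Mg²⁺. The grid was dried, negatively stained with 2.0 wt % phosphotungstic acid, and imaged at 200 kV accelerating voltage.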

The test system of series [4] is A431 cells. The series can be described thus: Cytotoxicity assay. The class given is cell-based, human. To be noted: for Selective cytotoxicity to A431 cells: five different cell lines compared, cell viability assay. Summed up: as §1
The test system of series [5] is A431 cells. The series can be described thus: Fluorescence recovery after photobleaching. It is filed as cell-based, human. To be noted: 0.08 wt% C16-E4Y for 1 h, without C16-E4Y recovery within 1 s.
The test system of series [6] is A431 cells. Nature of the series: Localization of peptide amphiphiles in cells. It is filed as cell-based, human. To be noted: C16-E4Y 0.05 wt % with NBD-C8-E4Y 0.001 wt %, 24 h, ER-tracker and MitoRed, CLSM.
The nature of series [7]: Gel formation of C16-E4Y phosphorylated by tyrosine kinase. To be noted: C16-E4Y 1 wt%, ATP 15 mM, c-Src kinase 6 µg/mL, 1× kinase buffer, 37 °C, 7 days. The class given is physicochemical.
The test system of the next series is HepG2 cells. The series can be described thus: Detection of a peptide amphiphile phosphorylated in cells. Particulars: HepG2 cells cultured with 0.05 wt % C16-E4Y; medium and cell lysate. It is filed as cell-based, human.
Another series concerns HeLa cells. The series can be described thus: Apoptosis and necrosis detection. It is filed as cell-based, human. To be noted: C16-E4Y 0.08 wt %, 1 h, counting at least 1000 cells in CLSM images. In outline:
(§2)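 Cells were grown on a dish for 24 h, then given medium containing test compound at 0.08 wt % for 1 h. Cells were stained with annexin V-FITC and propidium iodide using an apoptotic/necrotic/healthy cell detection kit. Staining was imaged by CLSM, with PI fluorescence marking membrane-damaged cells.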

Series [8] relates to A431 cells. The series can be described thus: Apoptosis and necrosis detection. The class given is cell-based, human. To be noted: C16-E4Y 0.08 wt %, 1 h, counting at least 1000 cells in CLSM images. In outline: as §2
Another series has as its system A431 tumor. Nature of the series: Antitumor activity in vivo, A431-xenografted nude mice. Particulars: same regimen, against PBS control group, n = 6. In outline:
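Nude mice with A431 cells injected subcutaneously into the flank. PBS (30 μL) with 1.5 wt % test compound was injected directly into the tumour three times a week for 3 weeks, against a PBS control. Bodyweight was followed during dosing, and tumour volume was taken as longer diameter × shorter diameter² × 0.5. Mice were sacrificed 4 weeks after inoculation; n = 6.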

`C#Cc1cccc(Nc2ncnc3cc(OCCOC)c(OCCOC)cc23)c1` [erlotinib]: the “Effect of EGFR inhibitor on the cytotoxicity of C16-E4Y” value with A431 cells [1] is listed as “alleviated the cytotoxicity”.
Take “N-capryloyl-Glu-Glu-Glu-Glu-Tyr [C8-E4Y]”: the “Cytotoxicity toward all cell lines tested” value in series [2] is “did not show cytotoxicity”. In addition, the “Self-assembly morphology by TEM” value in series [3] was “did not form any self-assembly body”.
In the case of N-lauroyl-Glu-Glu-Glu-Glu-Tyr [C12-E4Y], in [2], the “Cytotoxicity toward all cell lines tested” value is “did not show cytotoxicity”. The “Self-assembly morphology by TEM” value in series [3] was “formed only a few isolated short fibers”.
For the molecule N-palmitoyl-Glu-Glu-Glu-Glu [C16-E4], the “Selective cytotoxicity to A431 cells” value in the series on A431 cells [4] is listed as “did not exhibit selective cytotoxicity”.
Regarding “N-palmitoyl-Glu-Glu-Glu-Glu-Phe [C16-E4F]”, the “Selective cytotoxicity to A431 cells” value in the series with A431 cells [4] is reported as “did not exhibit selective cytotoxicity”.
Still for that read-out and setting: next, “N-palmitoyl-Glu-Glu-Glu-Glu-Ser [C16-E4S]”: “did not exhibit selective cytotoxicity”.
Consider “N-palmitoyl-Glu-Glu-Glu-Glu-Tyr [C16-E4Y]”, for which the “Fluorescence recovery of ER-tracker after photobleaching” value in the series with A431 cells [5] was “recovered relatively slowly”. The Intracellular localization entry in the series with A431 cells [6] was “accumulated on ER selectively”. Also, in [7], the “Gelation after incubation with a tyrosine kinase and ATP” value is listed as “partially gelated”. Also, the “Intracellular phosphorylation (C16-E4pY by MALDI-TOF/MS)” value in the series with HepG2 cells is reported as “not detected”. Further, in the series with A431 cells [4] (0.05 wt %, 20 h incubation, WST-8, five replicates), the “Cytotoxicity toward A431 cells compared with the other cell lines” value is given as “remarkably higher cytotoxicity”. Besides, the “Dose dependence of cytotoxicity” value in the series with A431 cells [4] (A431 cells, Figure 3b) is on record as “dose-dependent”. Moreover, the “Cells in early apoptosis” value in the series with HeLa cells came to 0.4%; in the series on A431 cells [8], 15.4%. Besides, the “Bodyweight of treated mice” value in the series with A431 tumor is reported as “comparable to those of the control group”. Further, in [3], the “Self-assembly morphology by TEM” value was “nanosized strings several hundred nanometers in length”.

These data come from PMC9516706 (JACS Au, 2022).
